Results from ChEMBL document CHEMBL3286393 (J Med Chem, 2014).
Active and inactive are the calls of the source. No cut-off for these calls is given here.

How the values were obtained:
[1] = molecular target: Prostaglandin G/H synthase 1 (Homo sapiens, UniProt P23219); test: Inhibition of COX1-mediated PGE2 production in human platelets assessed as residual activity by measuring formation of 12-HHT from arachidonic acid preincubated at 10 uM for 5 mins measured after 5 mins by RP-HPLC analysis relative to control
Method in brief: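 Washed human platelets, 10⁸/mL in PBS pH 7.4 with 1 mM CaCl2: 5 min compound preincubation at room temperature, then 1 min at 37 °C. Arachidonic acid 5 μM added; 5 min at 37 °C. 12-HHT extracted and measured by RP-HPLC.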

[2] = molecular target: T1, Prostaglandin G/H synthase 1 (Ovis aries) (UniProt P05979); test: Inhibition of purified ovine COX-1 assessed as residual activity by measuring formation of 12-HHT from arachidonic acid preincubated at 10 uM for 5 mins before substrate addition measured after 5 mins by HPLC analysis relative to control
T1 sequence (whole entry): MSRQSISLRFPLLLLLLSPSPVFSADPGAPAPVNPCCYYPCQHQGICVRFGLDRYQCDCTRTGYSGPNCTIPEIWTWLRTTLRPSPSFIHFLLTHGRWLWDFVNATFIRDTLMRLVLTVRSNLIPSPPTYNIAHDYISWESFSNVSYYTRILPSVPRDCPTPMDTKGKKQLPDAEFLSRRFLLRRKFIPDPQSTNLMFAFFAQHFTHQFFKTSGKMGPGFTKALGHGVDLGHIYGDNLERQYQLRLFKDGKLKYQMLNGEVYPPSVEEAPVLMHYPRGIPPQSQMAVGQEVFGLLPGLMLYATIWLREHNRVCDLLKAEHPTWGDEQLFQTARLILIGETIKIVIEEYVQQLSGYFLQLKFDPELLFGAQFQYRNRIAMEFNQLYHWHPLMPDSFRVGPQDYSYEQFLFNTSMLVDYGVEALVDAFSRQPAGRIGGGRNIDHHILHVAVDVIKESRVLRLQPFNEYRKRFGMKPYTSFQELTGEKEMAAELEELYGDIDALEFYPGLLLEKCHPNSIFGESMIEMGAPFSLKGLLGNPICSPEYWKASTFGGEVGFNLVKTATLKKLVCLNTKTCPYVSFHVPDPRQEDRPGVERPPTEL
Method in brief: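 Purified ovine COX-1 (50 units) in 100 mM Tris pH 8 with 5 mM glutathione, 5 μM hemoglobin and 100 μM EDTA. Preincubated 5 min at 4 °C then 1 min at 37 °C. 5 μM arachidonic acid added; 12-HHT extracted after 5 min and measured by HPLC. Residual activity at 10 μM, three independent experiments.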

[3] = Aqueous stability of the compound in at 2 uM in 10 mM aqueous ammonium bicarbonate at pH 7.9 assessed as formation of trans-6-(4'-hydroxy-3'-methoxyphenyl)-2,4-dioxo-5-hexenal measured as residual amount of compound by reversed phase liquid chromatography-coupled mass spectrometry; format: physicochemical; details: buffer, pH 7.9, 2 µM
Method in brief: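 Compounds at 2 μM in 10 mM aqueous ammonium bicarbonate pH 7.9, incubated 30 min at 37 °C. Analysed by UPLC-MS on a C18 column, gradient acetonitrile/water with 0.07% formic acid, at 0.7 mL/min. Residual amount given as % of control; three to four independent experiments.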

[4] = molecular target: T2, Polyunsaturated fatty acid 5-lipoxygenase (Homo sapiens, UniProt P09917); test: Inhibition of 5-LO in human neutrophils using arachidonic acid as substrate preincubated for 15 mins measured after 10 mins by HPLC analysis
T2 sequence (P09917 whole entry): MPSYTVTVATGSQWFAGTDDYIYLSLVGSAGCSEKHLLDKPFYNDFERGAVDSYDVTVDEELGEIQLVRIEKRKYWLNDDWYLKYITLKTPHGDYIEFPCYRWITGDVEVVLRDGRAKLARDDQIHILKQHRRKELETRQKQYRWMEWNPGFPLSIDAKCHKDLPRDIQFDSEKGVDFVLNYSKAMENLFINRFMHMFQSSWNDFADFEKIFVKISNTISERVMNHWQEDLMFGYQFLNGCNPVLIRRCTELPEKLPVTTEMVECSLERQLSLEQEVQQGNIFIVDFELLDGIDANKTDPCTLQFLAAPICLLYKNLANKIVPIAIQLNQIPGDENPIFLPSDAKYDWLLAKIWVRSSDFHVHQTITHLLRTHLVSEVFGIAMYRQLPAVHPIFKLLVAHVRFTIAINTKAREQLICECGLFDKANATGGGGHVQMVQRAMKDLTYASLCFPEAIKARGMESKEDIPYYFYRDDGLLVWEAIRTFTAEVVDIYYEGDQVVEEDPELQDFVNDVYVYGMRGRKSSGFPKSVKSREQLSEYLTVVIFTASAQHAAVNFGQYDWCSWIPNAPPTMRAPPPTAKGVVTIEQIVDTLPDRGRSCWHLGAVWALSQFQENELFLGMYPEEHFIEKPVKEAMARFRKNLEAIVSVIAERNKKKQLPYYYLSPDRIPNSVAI
Method in brief: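 Fresh human neutrophils, 1 × 10⁷/mL in PBS pH 7.4 with 1 mM CaCl2 and 1 mg/mL glucose, preincubated 15 min at 37 °C. LTB4, its all-trans isomers and 5-H(P)ETE by HPLC.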

[5] = system: PBMC; test: Cytotoxicity against human PBMCs assessed as cell viability after 24 hrs by MTT assay; format: cell-based
Method in brief: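 Human PBMC (2 × 10⁵/well), 24 h exposure. MTT then 4 h at 37 °C in darkness. Formazan solubilized with 10% SDS in 20 mM HCl; absorbance 550 nm. Viability relative to untreated cells; IC50 derived.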

[6] = system: LNCaP; test: Cytotoxicity against human LNCAP cells assessed as cell viability after 24 hrs by MTT assay; format: cell-based
Method in brief: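 LNCaP seeded at 10⁴ cells/well and exposed 24 h. MTT added, then 4 h at 37 °C, 5% CO2, dark. Medium removed and formazan dissolved in DMSO; absorbance at 570 nm.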

[7] = system: Radical scavenging activity; test: Antioxidant activity assessed as DPPH free radical scavenging activity at 10 uM after 30 mins […] by spectrophotometric analysis; format: functional

Prostaglandin G/H synthase 1, sequence (P23219 whole entry): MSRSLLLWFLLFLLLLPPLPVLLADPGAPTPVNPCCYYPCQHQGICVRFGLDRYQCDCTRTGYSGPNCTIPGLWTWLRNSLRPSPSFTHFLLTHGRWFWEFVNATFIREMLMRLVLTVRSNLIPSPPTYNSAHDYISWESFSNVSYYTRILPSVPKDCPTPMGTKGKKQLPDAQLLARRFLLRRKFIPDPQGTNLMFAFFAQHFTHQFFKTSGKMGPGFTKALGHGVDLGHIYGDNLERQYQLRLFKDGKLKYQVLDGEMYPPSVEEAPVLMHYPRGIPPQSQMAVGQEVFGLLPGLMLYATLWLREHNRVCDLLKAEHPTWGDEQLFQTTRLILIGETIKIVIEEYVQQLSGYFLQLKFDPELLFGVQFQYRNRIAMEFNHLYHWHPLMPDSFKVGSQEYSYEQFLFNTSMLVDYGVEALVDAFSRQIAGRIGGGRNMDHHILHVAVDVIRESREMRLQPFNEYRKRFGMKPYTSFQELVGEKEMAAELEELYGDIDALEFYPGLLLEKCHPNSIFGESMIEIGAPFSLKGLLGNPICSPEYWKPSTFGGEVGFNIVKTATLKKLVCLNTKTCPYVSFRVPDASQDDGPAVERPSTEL

Row | inhibition [1] | inhibition [2] | Stability [3] | IC50 [4] [µM] | Compound | IC50 [5] [µM] | IC50 [6] [µM] | Activity [7] [%]
1 | inactive |  | Unstable |  | COc1cc(/C=C/C(=O)CC(=O)/C=C/c2cc(CC=C(C)C)c(O)c(OC)c2)cc(CC=C(C)C)c1O | > 50 | > 50 | 57.9
2 | inactive |  | Unstable | 1.7 | COc1cc(/C=C/C(=O)/C=C/c2cc(CC=C(C)C)c(O)c(OC)c2)cc(CC=C(C)C)c1O | > 50 | 43.8 | 75.8
3 | inactive | inactive | Unstable | 0.8 | COc1cc(/C=C/c2cc(/C=C/c3cc(CC=C(C)C)c(O)c(OC)c3)[nH]n2)cc(CC=C(C)C)c1O | > 50 | > 50 | 57.3

The next lines start with the molecule.

Row | Compound | inhibition [1] | inhibition [2] | Stability [3] | IC50 [4] [µM] | IC50 [5] [µM] | IC50 [6] [µM] | Activity [7] [%]
4 | COc1cc(/C=C/C(=O)CC(=O)c2ccc(O)c(OC)c2)ccc1O | inactive | inactive | 72% | 9.9 | > 50 | > 50 | 80.2
5 | COc1cc(/C=C/c2cc(-c3ccc(O)c(OC)c3)[nH]n2)ccc1O | inactive | inactive | Unstable | 1.9 | > 50 | > 50 | 70.3
6 | COc1cc(/C=C/C(=O)/C=C/c2ccc(O)c(OC)c2)ccc1O | inactive | inactive | Unstable | 5.2 | 34.7 | 10 | 80.7
7 | COc1cc(CCC(=O)CC(=O)CCc2ccc(O)c(OC)c2)ccc1O [TETRAHYDROCURCUMIN] | inactive | inactive | Unstable |  | > 50 | > 50 | 62.2
8 | COc1cc(/C=C/C(=O)CC(=O)/C=C/c2ccc(O)c(OC)c2)ccc1O [CURCUMIN] |  | inactive | 41.6% |  | 34.8 | 36 | 63.9
9 | COc1cc(/C=C/c2cc(/C=C/c3ccc(O)c(OC)c3)[nH]n2)ccc1O [CURCUMIN PYRAZOLE] |  | inactive | Unstable | 0.7 | > 50 | > 50 | 59.6
